The values that follow come from ChEMBL document CHEMBL2331495, “Novel pyrazole derivatives as neutral CB₁ antagonists with significant activity towards food intake” (Eur J Med Chem, 2013).

SMILES strings stand for the structures. Activity calls are given as the source filed them. The rule behind the calls is not given here.

Series [1] relates to Mus musculus. Put plainly: Reduction of food intake in fasted C57Bl6/J mouse at 10 to 20 mg/kg, ip administered 15 mins prior to food presentation measured after 1 to 3 hrs. Format: functional, organism-based. The method in brief: (§1)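 Male-unspecified C57Bl6/J mice (20-25 g) were housed singly on a reverse light-dark cycle and fasted 18 h. Compounds in saline with 2.5% Tween 80 and 2.5% ethanol, or vehicle, were given ip; food was presented 15 min later. Intake was recorded over 3 h. Mean ± SEM; two-way ANOVA with Bonferroni test.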

The target of the next series is Cannabinoid receptor 2 (Mus musculus, UniProt P47936). The series can be described thus: Displacement of [3H]CP55940 from CB2 receptor in CD1 mouse spleen membrane by liquid scintillation counting analysis. It is filed as cell membranes. (Loss of bound radioactivity is the signal in a displacement assay; it reports binding, not function.)
Series [2] is filed under the species Mus musculus. The series can be described thus: Selectivity ratio of Ki for CB1 receptor in CD1 mouse brain membrane without cerebellum to Ki for CB2 receptor in CD1 mouse spleen membrane. Format: cell membranes.
Series [3] addresses Cannabinoid receptor 1 (Homo sapiens) (UniProt P21554). Put plainly: Intrinsic activity at human recombinant CB1 receptor transfected in CHO cells assessed as effect on [35S]GTPgammaS binding up to 0.1 uM after 1 hr by liquid scintillation spectrometry. It is filed as functional, cell-based. The method in brief:
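[…] used CHO cells expressing human recombinant CB1, incubated with [³⁵S]GTPγS and a range of compound concentrations alone for 1 h at 37 °C. The reaction was stopped with ice-cold Tris/BSA, filtered on glass-fibre filters and read by liquid scintillation spectrometry. Data are percentage stimulation over basal, mean ± SEM of five experiments.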

The next series concerns the target Cannabinoid receptor 1 (Mus musculus, UniProt P47746). Put plainly: Displacement of [3H]CP55940 from CB1 receptor in CD1 mouse brain membrane without cerebellum by liquid scintillation counting analysis. It is filed as cell membranes.
Series [4] has as its target Cannabinoid receptor 1 (Mus musculus) (UniProt P47746). The series can be described thus: Agonist activity at CB1 receptor in mouse N1E-115 cells assessed as increase in ERK1/2 phosphorylation after 10 mins by Western blot analysis. Format: cell-based. The method in brief:
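N1E-115 cells were grown in high-glucose DMEM with 10% FBS at 37 °C, 5% CO2. They were exposed for 10 min to compounds in D-PBS with 1% DMSO, then lysed at 4 °C. P-ERK 1/2 was measured by western blot at 40 µg total protein and expressed as percentage of vehicle. Five independent experiments; one-way ANOVA.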
On the technique in general: In western blotting, separated proteins are transferred to a membrane and probed.

Series [5] has the same target. The series can be described thus: Neutral antagonist activity at CB1 receptor in albino CD1 mouse vas deferens assessed as rightward shift in WIN 55,212-2 concentration response curve for electrically evoked contractions at 0.1 to 10 uM treated 20 mins before first addition of WIN 55,212-2. The essentials:
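Vas deferens from male albino CD1 mice, electrically stimulated as for twitch studies, in Krebs-Henseleit at 37 °C. Compound at a fixed concentration (0.1, 1 or 10 μM; DMSO ≤0.1%) was added 20 min before cumulative WIN 55,212-2. Inhibition of twitches was expressed as percentage of the pre-WIN amplitude; mean ± SEM.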

Series [6] shares this target. Put plainly: Neutral antagonist activity at CB1 receptor in mouse N1E-115 cells assessed as inhibition of WIN 55,212-2-induced ERK1/2 phosphorylation at 125 to 500 nM treated 5 mins prior to WIN 55,212-2 challenge by Western blot analysis. Format: cell-based. The method in brief:
(§2)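 N1E-115 cells were pretreated for 5 min with compound (0.1-1.0 μM; dissolved in D-PBS with 1% DMSO), then exposed for 10 min to WIN55,212-2 (25 nM). Lysates (40 µg total protein) were western blotted for P-ERK 1/2 and expressed as percentage of vehicle. Five independent experiments; one-way ANOVA.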

The target is the same in series [7]. Put plainly: Neutral antagonist activity at CB1 receptor in mouse N1E-115 cells assessed as inhibition of WIN 55,212-2-induced ERK1/2 phosphorylation at 1 uM treated 5 mins prior to WIN 55,212-2 challenge by Western blot analysis. It is filed as cell-based. The method in brief:
as §2

The target is the same in series [8]. The series can be described thus: Intrinsic activity at CB1 receptor in albino CD1 mouse vas deferens assessed as increase in amplitude of electrically evoked contractions at 0.1 to 100 uM. The method in brief: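 Vas deferens from male albino CD1 mice (30-40 g) was held at 0.5 g tension in Krebs-Henseleit at 37 °C, gassed with 95% O2/5% CO2. Twitches were evoked by 0.5-s trains of three 0.5-ms pulses at 110% maximal voltage, 0.1 Hz. Compounds (DMSO ≤0.1%) were added once responses were reproducible. Contraction amplitude was compared with control; mean ± SEM, n=5; ANOVA with Bonferroni test.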

The test system of series [9] is Mus musculus. Put plainly: Reduction of food intake in fasted C57Bl6/J mouse at 10 to 20 mg/kg, ip administered 15 mins prior to food presentation measured for 2 hrs. Format: functional, organism-based. The essentials: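 C57Bl6/J mice (20-25 g), housed singly on a reverse light-dark cycle and fasted 18 h. Dosed ip at 10 and 20 mg/kg in saline with Tween 80 and ethanol (each 2.5 wt%). Weighed food presented 15 min later; intake followed over 3 h. Mean ± SEM; two-way ANOVA with Bonferroni post hoc versus vehicle.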

Series [10] deals with Mus musculus. The series can be described thus: Toxicity in C57Bl6/J mouse assessed as mortality at 20 mg/kg, ip. It is filed as organism-based. Further details: dose 20 mg/kg, route intraperitoneal. To be noted: in vivo. The method in brief: (§3)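 Fasted C57Bl6/J mice from the food-intake test were given 20 mg/kg ip in saline with Tween 80 and ethanol (each 2.5 wt%).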
Series [11] concerns Mus musculus. Put plainly: Toxicity in C57Bl6/J mouse assessed as locomotion blockage at 20 mg/kg, ip. It is filed as organism-based. More on the design: dose 20 mg/kg, route intraperitoneal. Particulars: in vivo. The essentials: as §3
Series [12] has as its target Cannabinoid receptor 1 (Mus musculus) (UniProt P47746). To be noted: N1E-115, 1 uM.
Series [13] relates to Mus musculus. Put plainly: Reduction of food intake in fasted C57Bl6/J mouse at 3 to 10 mg/kg, ip administered 15 mins prior to food presentation measured after 1 hr. It is filed as functional, organism-based. The essentials: as §1
Series [14] has as its system Mus musculus. The series can be described thus: Increase in food intake in fasted C57Bl6/J mouse at 3 to 10 mg/kg, ip administered 15 mins prior to food presentation measured after 3 hrs. It is filed as functional, organism-based.
Series [15] deals with Mus musculus. The series can be described thus: Reduction of food intake in fasted C57Bl6/J mouse at 10 to 20 mg/kg, ip administered 15 mins prior to food presentation measured after 2 to 3 hrs. Format: functional, organism-based. The essentials:
as §1

Series [16] has as its system Mus musculus. The series can be described thus: Toxicity in C57Bl6/J mouse assessed as observable adverse events at 20 mg/kg, ip. To be noted: in vivo. Format: organism-based. Further details: dose 20 mg/kg, route intraperitoneal.

Sequence of Cannabinoid receptor 1 (P47746 whole entry): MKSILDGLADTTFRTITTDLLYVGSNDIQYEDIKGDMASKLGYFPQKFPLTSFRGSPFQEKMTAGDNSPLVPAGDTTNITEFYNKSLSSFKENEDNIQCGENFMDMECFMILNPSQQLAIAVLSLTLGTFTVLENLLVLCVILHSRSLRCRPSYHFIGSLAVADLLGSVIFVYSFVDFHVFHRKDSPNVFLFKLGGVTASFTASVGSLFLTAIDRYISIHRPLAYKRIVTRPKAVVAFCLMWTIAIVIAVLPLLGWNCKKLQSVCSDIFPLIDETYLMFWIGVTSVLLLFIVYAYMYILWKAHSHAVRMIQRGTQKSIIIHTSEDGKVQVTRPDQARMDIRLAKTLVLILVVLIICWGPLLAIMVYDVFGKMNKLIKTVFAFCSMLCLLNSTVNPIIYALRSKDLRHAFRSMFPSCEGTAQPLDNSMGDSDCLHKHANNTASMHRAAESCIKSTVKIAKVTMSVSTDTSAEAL
Sequence of Cannabinoid receptor 1 (Mus musculus) (P47746 whole entry): as above
Sequence of Cannabinoid receptor 1 (Homo sapiens) (P21554 whole entry): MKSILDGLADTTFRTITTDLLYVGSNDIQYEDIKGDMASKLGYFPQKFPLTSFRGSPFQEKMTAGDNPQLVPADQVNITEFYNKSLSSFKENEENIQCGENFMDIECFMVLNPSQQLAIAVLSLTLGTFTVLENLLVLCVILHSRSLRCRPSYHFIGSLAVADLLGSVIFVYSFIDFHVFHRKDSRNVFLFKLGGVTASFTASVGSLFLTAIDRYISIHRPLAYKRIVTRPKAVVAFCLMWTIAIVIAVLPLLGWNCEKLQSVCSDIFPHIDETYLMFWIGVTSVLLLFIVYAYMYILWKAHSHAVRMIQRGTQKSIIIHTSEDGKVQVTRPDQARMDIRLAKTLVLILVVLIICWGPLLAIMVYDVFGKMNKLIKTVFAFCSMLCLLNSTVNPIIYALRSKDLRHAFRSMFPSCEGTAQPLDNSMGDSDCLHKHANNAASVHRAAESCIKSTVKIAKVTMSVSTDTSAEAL
Sequence of Cannabinoid receptor 2 (P47936 whole entry): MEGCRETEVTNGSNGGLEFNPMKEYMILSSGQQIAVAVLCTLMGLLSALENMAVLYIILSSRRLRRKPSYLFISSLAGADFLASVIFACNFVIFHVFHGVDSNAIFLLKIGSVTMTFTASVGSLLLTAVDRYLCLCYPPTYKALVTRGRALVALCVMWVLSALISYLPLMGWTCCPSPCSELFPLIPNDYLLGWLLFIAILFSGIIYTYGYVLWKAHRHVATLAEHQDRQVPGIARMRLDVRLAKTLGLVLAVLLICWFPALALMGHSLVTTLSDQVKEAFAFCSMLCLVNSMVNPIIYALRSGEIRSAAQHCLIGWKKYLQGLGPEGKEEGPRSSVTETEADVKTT

For `Cc1c(C(=O)CC2CCCCC2)nn(-c2ccc(Cl)cc2Cl)c1-c1ccc(Cl)cc1`, the result (in the series on Mus musculus [1]; in series [5]) was Active. In addition, the Ki came out at 2230 nM at Cannabinoid receptor 2 and 46.1 nM on Cannabinoid receptor 1. Further, the Ratio Ki in the series listed under Mus musculus [2] stood at 0.021. The Intrinsic activity entry in series [3] was “inactive”. In addition, the result in [4] was inactive. Besides, the inhibition result in [6] was “Active”.

Consider `Cc1c(C(NN2CCCCC2)C(F)(F)F)nn(-c2ccc(Cl)cc2Cl)c1-c1ccc(Cl)cc1` (racemic), for which the Ki at Cannabinoid receptor 2 is > 5000 nM; at Cannabinoid receptor 1, 287 nM. Further, the Ratio Ki in the series listed under Mus musculus [2] was < 0.057. The inhibition entry in [7] is “Active”. The Intrinsic activity entry in [8] was “inactive”. In series [4], the result was inactive. For the same compound, in series [5], the result was Active.

In the case of `Cc1c(/C=C/C2CCCCC2)nn(-c2ccc(Cl)cc2Cl)c1-c1ccc(Cl)cc1`, the Ki was 3800 nM at Cannabinoid receptor 2 and 11.2 nM at Cannabinoid receptor 1. In addition, the Ratio Ki in the series listed under Mus musculus [2] worked out at 0.003. The Intrinsic activity entry in series [8] is “inactive”. Also, the outcome in series [4] was inactive. The outcome (in series [5]; with Mus musculus [9]) was Active. In addition, the inhibition result in series [6] is “Active”.

Take `Cc1c(/C(F)=C\C2CCCCC2)nn(-c2ccc(Cl)cc2Cl)c1-c1ccc(Cl)cc1`: the results for the Ki at Cannabinoid receptor 2 and at Cannabinoid receptor 1 were 4000 nM and 412 nM, respectively. Moreover, the Ratio Ki in the series listed under Mus musculus [2] stood at 0.103. For the same compound, the Intrinsic activity entry in series [8] was “inactive”. In addition, the outcome in series [5] was Active.

For the compound `Cc1c(C(=O)NN2CCCCC2)nn(-c2ccc(Cl)cc2Cl)c1-c1ccc(Cl)cc1` [RIMONABANT], the Activity entry in the series with Mus musculus [10] and with Mus musculus [11] was “Toxic” throughout. In series [12], the inhibition entry is “Active”. Also, the outcome in the series on Mus musculus [13] and in the series with Mus musculus [14] was Active. In [4], the result was inactive.

In the case of `Cc1c(/C(F)=C/C2CCCCC2)nn(-c2ccc(Cl)cc2Cl)c1-c1ccc(Cl)cc1`, the Ki on Cannabinoid receptor 2 was determined as 1950 nM; at Cannabinoid receptor 1, 25.8 nM. Besides, the Ratio Ki in the series listed under Mus musculus [2] was found to be 0.013. Besides, the Intrinsic activity entry in series [3] and in series [8] was “inactive” throughout. For the same compound, the result (in the series with Mus musculus [15]; in series [5]) was Active. For the same compound, in series [4], the result was inactive. In addition, the inhibition result in series [6] is “Active”. Further, the Activity entry with Mus musculus [16] is “Non-toxic”.

As to `Cc1c(C(O)CC2CCCCC2)nn(-c2ccc(Cl)cc2Cl)c1-c1ccc(Cl)cc1` (racemic), the outcome (with Mus musculus [1]; in [5]) was Active. Further, at Cannabinoid receptor 2, the Ki was 4200 nM. In addition, the Intrinsic activity entry in series [3] and in [8] was “inactive” in each case. Besides, the inhibition entry in series [7] is “Active”. In [4], the result was inactive.

What is called Ki is the equilibrium dissociation constant of an inhibitor or competing ligand from its target.
